In ChEMBL document CHEMBL3576819, “Design, synthesis, biological evaluation and molecular docking studies of phenylpropanoid derivatives as potent anti-hepatitis B virus agents” (Eur J Med Chem, 2015):

Tests used:
Hepatitis B virus [1] = experiment: Antiviral activity against Hepatitis B virus infected in human HepG2.2.15 cells assessed as inhibition of HBsAg secretion at 37.5 uM after 3 days by ELISA; format: functional; settings: HepG2 2.2.15, 72 h
Method in brief: (§1)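 HepG2.2.15 cells (MEM, 10% FBS, 380 µg/ml G418) seeded at 1×10^5 cells/ml, held 24 h at 37 °C, then treated with various drug concentrations; medium with drug renewed every 3 d for up to 9 d. Culture medium sampled on days 3, 6 and 9, stored at -20 °C, and assayed for secreted antigen. Lamivudine as positive control; IC50 = 50% inhibition of secretion; means of at least two experiments.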

Hepatitis B virus [2] = experiment: Antiviral activity against Hepatitis B virus infected in human HepG2.2.15 cells assessed as inhibition of HBsAg secretion at 75 uM after 6 days by ELISA; format: functional; settings: HepG2 2.2.15, 144 h; method in brief: as §1
Hepatitis B virus [3] = experiment: Antiviral activity against Hepatitis B virus infected in human HepG2.2.15 cells assessed as cell survival at 300 uM after 9 days (reference value: 100%); format: functional; settings: HepG2 2.2.15, 216 h
Method in brief: (§2)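 HepG2.2.15 cells (MEM, 10% FBS, 380 µg/ml G418, 37 °C, 5% CO2) seeded at 1×10^5 cells/ml, cultured 24 h, then exposed to various drug concentrations; drug-containing medium renewed every 3 d. OD read at 450 nm after 9 days; percent cell death calculated; CC50 = concentration killing 50% of cells. Means of at least two experiments.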

Hepatitis B virus [4] = experiment: Antiviral activity against Hepatitis B virus infected in human HepG2.2.15 cells assessed as cell survival at 75 uM after 9 days (reference value: 100%); format: functional; settings: HepG2 2.2.15, 216 h; method in brief: as §2
Hepatitis B virus [5] = experiment: Antiviral activity against Hepatitis B virus infected in human HepG2.2.15 cells assessed as inhibition of HBsAg secretion at 150 uM after 6 days by ELISA; format: functional; settings: HepG2 2.2.15, 144 h; method in brief: as §1
Hepatitis B virus [6] = experiment: Antiviral activity against Hepatitis B virus infected in human HepG2.2.15 cells assessed as inhibition of HBeAg secretion at 150 uM after 6 days by ELISA; format: functional; settings: HepG2 2.2.15, 144 h; method in brief: as §1
Hepatitis B virus [7] = experiment: Antiviral activity against Hepatitis B virus infected in human HepG2.2.15 cells assessed as inhibition of HBeAg secretion at 75 uM after 9 days by ELISA; format: functional; settings: HepG2 2.2.15, 216 h; method in brief: as §1
[8] = Cytotoxicity against human HepG2.2.15 cells assessed as cell death after 9 days by MTT assay; format: cell-based, HepG2 2.2.15; method in brief: as §2
Hepatitis B virus [9] = experiment: Antiviral activity against Hepatitis B virus infected in human HepG2.2.15 cells assessed as inhibition of HBsAg secretion at 150 uM after 9 days by ELISA; format: functional; settings: HepG2 2.2.15, 216 h; method in brief: as §1
[10] = Selectivity index, ratio of CC50 for human HepG2.2.15 cells to IC50 for Hepatitis B virus infected in human HepG2.2.15 cells assessed as inhibition of HBeAg secretion; format: functional
Method in brief: (§3)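 Selectivity index computed as CC50/IC50, with CC50 from cell death of HepG2.2.15 cells after 9 days of treatment (OD 450 nm) and IC50 from 50% inhibition of HBeAg or HBsAg secretion in the same cells; medium with drug renewed every 3 d.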

Hepatitis B virus [11] = experiment: Antiviral activity against Hepatitis B virus infected in human HepG2.2.15 cells assessed as inhibition of HBsAg secretion by ELISA; format: functional, organism-based; settings: HepG2 2.2.15; method in brief: as §1
Hepatitis B virus [12] = experiment: Antiviral activity against Hepatitis B virus infected in human HepG2.2.15 cells assessed as cell survival at 37.5 uM after 9 days (reference value: 100%); format: functional; settings: HepG2 2.2.15, 216 h; method in brief: as §2
Hepatitis B virus [13] = experiment: Antiviral activity against Hepatitis B virus infected in human HepG2.2.15 cells assessed as inhibition of HBsAg secretion at 300 uM after 6 days by ELISA; format: functional; settings: HepG2 2.2.15, 144 h; method in brief: as §1
Hepatitis B virus [14] = experiment: Antiviral activity against Hepatitis B virus infected in human HepG2.2.15 cells assessed as inhibition of HBsAg secretion at 75 uM after 3 days by ELISA; format: functional; settings: HepG2 2.2.15, 72 h; method in brief: as §1
Hepatitis B virus [15] = experiment: Antiviral activity against Hepatitis B virus infected in human HepG2.2.15 cells assessed as inhibition of HBeAg secretion at 75 uM after 3 days by ELISA; format: functional; settings: HepG2 2.2.15, 72 h; method in brief: as §1
Hepatitis B virus [16] = experiment: Antiviral activity against Hepatitis B virus infected in human HepG2.2.15 cells assessed as inhibition of HBeAg secretion at 37.5 uM after 6 days by ELISA; format: functional; settings: HepG2 2.2.15, 144 h; method in brief: as §1
Hepatitis B virus [17] = experiment: Antiviral activity against Hepatitis B virus infected in human HepG2.2.15 cells assessed as inhibition of HBeAg secretion by ELISA; format: functional, organism-based; settings: HepG2 2.2.15; method in brief: as §1
Hepatitis B virus [18] = experiment: Antiviral activity against Hepatitis B virus infected in human HepG2.2.15 cells assessed as inhibition of HBeAg secretion at 300 uM after 6 days by ELISA; format: functional; settings: HepG2 2.2.15, 144 h; method in brief: as §1
Hepatitis B virus [19] = experiment: Antiviral activity against Hepatitis B virus infected in human HepG2.2.15 cells assessed as inhibition of HBeAg secretion at 75 uM after 6 days by ELISA; format: functional; settings: HepG2 2.2.15, 144 h; method in brief: as §1
Hepatitis B virus [20] = experiment: Antiviral activity against Hepatitis B virus infected in human HepG2.2.15 cells assessed as inhibition of HBsAg secretion at 150 uM after 3 days by ELISA; format: functional; settings: HepG2 2.2.15, 72 h; method in brief: as §1
Hepatitis B virus [21] = experiment: Antiviral activity against Hepatitis B virus infected in human HepG2.2.15 cells assessed as inhibition of HBeAg secretion at 300 uM after 9 days by ELISA; format: functional; settings: HepG2 2.2.15, 216 h; method in brief: as §1
Hepatitis B virus [22] = experiment: Antiviral activity against Hepatitis B virus infected in human HepG2.2.15 cells assessed as cell survival at 150 uM after 9 days (reference value: 100%); format: functional; settings: HepG2 2.2.15, 216 h; method in brief: as §2
[23] = Selectivity index, ratio of CC50 for human HepG2.2.15 cells to IC50 for Hepatitis B virus infected in human HepG2.2.15 cells assessed as inhibition of HBsAg secretion; format: functional; method in brief: as §3
Hepatitis B virus [24] = experiment: Antiviral activity against Hepatitis B virus infected in human HepG2.2.15 cells assessed as inhibition of HBsAg secretion at 37.5 uM after 9 days by ELISA; format: functional; settings: HepG2 2.2.15, 216 h; method in brief: as §1
Hepatitis B virus [25] = experiment: Antiviral activity against Hepatitis B virus infected in human HepG2.2.15 cells assessed as inhibition of HBsAg secretion at 300 uM after 3 days by ELISA; format: functional; settings: HepG2 2.2.15, 72 h; method in brief: as §1
Hepatitis B virus [26] = experiment: Antiviral activity against Hepatitis B virus infected in human HepG2.2.15 cells assessed as inhibition of HBsAg secretion at 300 uM after 9 days by ELISA; format: functional; settings: HepG2 2.2.15, 216 h; method in brief: as §1
Hepatitis B virus [27] = experiment: Antiviral activity against Hepatitis B virus infected in human HepG2.2.15 cells assessed as inhibition of HBeAg secretion at 300 uM after 3 days by ELISA; format: functional; settings: HepG2 2.2.15, 72 h; method in brief: as §1
Hepatitis B virus [28] = experiment: Antiviral activity against Hepatitis B virus infected in human HepG2.2.15 cells assessed as inhibition of HBeAg secretion at 150 uM after 3 days by ELISA; format: functional; settings: HepG2 2.2.15, 72 h; method in brief: as §1
Hepatitis B virus [29] = experiment: Antiviral activity against Hepatitis B virus infected in human HepG2.2.15 cells assessed as inhibition of HBeAg secretion at 150 uM after 9 days by ELISA; format: functional; settings: HepG2 2.2.15, 216 h; method in brief: as §1
Hepatitis B virus [30] = experiment: Antiviral activity against Hepatitis B virus infected in human HepG2.2.15 cells assessed as inhibition of HBsAg secretion at 37.5 uM after 6 days by ELISA; format: functional; settings: HepG2 2.2.15, 144 h; method in brief: as §1
Hepatitis B virus [31] = experiment: Antiviral activity against Hepatitis B virus infected in human HepG2.2.15 cells assessed as inhibition of HBsAg secretion at 75 uM after 9 days by ELISA; format: functional; settings: HepG2 2.2.15, 216 h; method in brief: as §1
Hepatitis B virus [32] = experiment: Antiviral activity against Hepatitis B virus infected in human HepG2.2.15 cells assessed as inhibition of HBeAg secretion at 37.5 uM after 9 days by ELISA; format: functional; settings: HepG2 2.2.15, 216 h; method in brief: as §1
Hepatitis B virus [33] = experiment: Antiviral activity against Hepatitis B virus infected in human HepG2.2.15 cells assessed as inhibition of HBeAg secretion at 37.5 uM after 3 days by ELISA; format: functional; settings: HepG2 2.2.15, 72 h; method in brief: as §1

O=C(/C=C/c1ccc2c(c1)OCO2)O/N=C/c1cccs1 gave an inhibition at 37.5 µM (Hepatitis B virus [1]) of 20.4%, an inhibition at 75 µM (Hepatitis B virus [2]) of 45.4% and a viability at 300 µM (Hepatitis B virus [3]) of 79.4%. It also gave a viability at 75 µM (Hepatitis B virus [4]) of 105%, an inhibition at 150 µM (Hepatitis B virus [5]) of 63.2% and an inhibition at 150 µM (Hepatitis B virus [6]) of 46.1%. For the same compound, the inhibition at 75 µM (Hepatitis B virus [7]) was 42.9%, the CC50 at 216 h [8] was 266 µM and the inhibition at 150 µM (Hepatitis B virus [9]) was 63.1%. The “Ratio CC50/IC50” value [10] was 2.26, the IC50 (Hepatitis B virus [11]) was 75.8 µM and the viability at 37.5 µM (Hepatitis B virus [12]) was 112%. It also gave an inhibition at 300 µM (Hepatitis B virus [13]) of 87.5%, an inhibition at 75 µM (Hepatitis B virus [14]) of 32.1% and an inhibition at 75 µM (Hepatitis B virus [15]) of 25.7%. For the same compound, the inhibition at 37.5 µM (Hepatitis B virus [16]) was 20.6%, the IC50 (Hepatitis B virus [17]) was 118 µM and the inhibition at 300 µM (Hepatitis B virus [18]) was 63.2%. The inhibition at 75 µM (Hepatitis B virus [19]) was 32%, the inhibition at 150 µM (Hepatitis B virus [20]) was 46.3% and the inhibition at 300 µM (Hepatitis B virus [21]) was 71.6%. For the same compound, the viability at 150 µM (Hepatitis B virus [22]) was 92.2%, the “Ratio CC50/IC50” value [23] was 3.51 and the inhibition at 37.5 µM (Hepatitis B virus [24]) was 29.7%. The inhibition at 300 µM (Hepatitis B virus [25]) was 58.3%, the inhibition at 300 µM (Hepatitis B virus [26]) was 88.1% and the inhibition at 300 µM (Hepatitis B virus [27]) was 51.3%. The inhibition at 150 µM (Hepatitis B virus [28]) was 33.5%, the inhibition at 150 µM (Hepatitis B virus [29]) was 51.5% and the inhibition at 37.5 µM (Hepatitis B virus [30]) was 29.6%. The inhibition at 75 µM (Hepatitis B virus [31]) was 52%, the inhibition at 37.5 µM (Hepatitis B virus [32]) was 25.4% and the inhibition at 37.5 µM (Hepatitis B virus [33]) was 15.9%.
